Rows were chosen to be rich in hits. Some 3.5% of all compounds tested hit in one or more screens of this group.
RGS4 inh = human RGS4 inhibition; HEK293 M3R/RGS4 inducible, Fluo-4 calcium flux; stronger effect = higher value; triggered by carbachol at its EC20; B-score at 10 µM; hit rate 0.45% among 310,000; AID 463165;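 active = B-score, a plate-corrected calcium signal, over three deviations above library mean, with baseline fluorescence within five deviations of library mean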;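 also: RGS4 expression induced by doxycycline in cells with stable M3 receptor; B-score is computed from the integrated fluorescence ratio over baseline after carbachol; higher B-score means a larger calcium signal and so more RGS4 inhibition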
Target sequence (P49798 whole entry, looked up): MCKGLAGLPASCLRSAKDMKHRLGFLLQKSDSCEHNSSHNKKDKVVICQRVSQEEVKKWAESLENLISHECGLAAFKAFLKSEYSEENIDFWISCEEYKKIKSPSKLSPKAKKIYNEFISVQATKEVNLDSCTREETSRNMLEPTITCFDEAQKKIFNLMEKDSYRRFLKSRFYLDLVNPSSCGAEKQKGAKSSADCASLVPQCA
MrgX1 ag = activates human MrgX1 receptor signaling. MrgX1-HEK293 cells, Fluo-4 calcium fluorescence, agonist mode; stronger effect = higher value. B-score at 10 µM. hit rate 0.44% among 310,000. AID 588627;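 active = calcium response B-score plate-corrected fluorescence ratio at least 3 library SD, with starting fluorescence B-score inside 5 SD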
Target sequence (Q96LB2 whole entry, looked up): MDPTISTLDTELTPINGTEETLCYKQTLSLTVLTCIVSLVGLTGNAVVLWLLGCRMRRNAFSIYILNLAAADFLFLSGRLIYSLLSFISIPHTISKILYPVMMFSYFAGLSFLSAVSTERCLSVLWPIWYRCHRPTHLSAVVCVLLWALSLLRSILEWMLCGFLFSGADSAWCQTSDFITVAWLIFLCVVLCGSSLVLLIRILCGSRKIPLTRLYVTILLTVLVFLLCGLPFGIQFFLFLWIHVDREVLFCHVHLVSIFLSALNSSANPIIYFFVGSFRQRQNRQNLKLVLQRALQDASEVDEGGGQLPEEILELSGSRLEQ
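times = overnight plating, then 30 min 37 °C plus 30 min room-temperature dye loading | assay system = stable human MrgX1 HEK293 cell line | input = fifteen thousand cells per well | signal = kinetic calcium dye fluorescence, Fluo-4 NW | dosing = compound delivered in addition one of three | read-out = B-scored fluorescence response ratio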
MrgX1 allo act = allosterically activates human MrgX1 receptor signaling; hit rate 0.63% among 310,000; MrgX1-HEK293, Fluo-4 calcium flux, FDSS; stronger effect = higher value; B-score at 10 µM; Q96LB2;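 active = plate-corrected calcium response at least 3 library SD above typical, normal starting fluorescence, not activating the receptor alone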;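 also: compound read alongside a low EC10 to EC30 dose of BAM8-22 agonist; peak minus trough fluorescence over baseline measured at the second addition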
MrgX1 antag = antagonists of human MrgX1 receptor | Q96LB2 | MRGX1-HEK293 calcium flux, Fluo-4, BAM8-22 antagonism; stronger effect = lower value | B-score at 10 µM | hit rate 1.3% among 310,000;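 active = calcium-response B-score plate-corrected more than 3 library SD below zero, starting fluorescence within 5 deviations, no agonist response on first addition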;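 also: peak minus trough fluorescence over baseline after final BAM8-22 challenge near maximal dose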
RGS4 act = potentiators or activators of RGS4; HEK293 M3R/inducible RGS4, carbachol calcium flux Fluo4; stronger effect = lower value; B-score at 10 µM; hit rate 0.92% among 310,000; AID 463111;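 active = B-score of the integrated calcium signal more than 4 SD below the library mean, with starting fluorescence not abnormally high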;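 also: negative B-score means reduced calcium response which marks RGS4 activation or potentiation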
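test system = M3R-expressing HEK293 line, RGS4 induced by doxycycline | probe or stimulus = carbachol at ECmax as muscarinic agonist stimulus | timing = dye loading 30 min 37 °C, buffer rest 30 min RT | signal = calcium dye Fluo4 fluorescence | evaluation = B score from integrated fluorescence ratio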
RGS4 act valid = RGS4 activation, validation assay. shares compounds with RGS4 act. HEK293 M3R/RGS4 inducible, carbachol calcium flux Fluo4. inhibition, % at 10 µM. hit rate 89% among 1,100;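 active = inhibition above 3 SD of the buffer control wells, cut at about 41% in these data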;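 also: signal is the integrated peak-minus-minimum Fluo4 fluorescence over baseline ratio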
RGS4 act ctr = activity in cells without induced RGS4 expression | inhibition, % at 10 µM | shares compounds with RGS4 act | hit rate 82% among 1,100 | AID 602283 | HEK293 M3R non-induced RGS4, Fluo4 calcium flux; after carbachol challenge at its EC90;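 active = inhibition exceeding 3 SD of buffer-only control wells, cut at about 26% in these data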;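 also: percent drop in integrated peak-minus-baseline over baseline Fluo4 ratio after carbachol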
* marks the source's active call; other numbers are inactive results; i = inactive; . = no result given.

SMILES	RGS4 inh	MrgX1 ag	MrgX1 allo act	MrgX1 antag	RGS4 act	RGS4 act valid	RGS4 act ctr
COc1ccc(C(=O)c2sc3nc(C)cc(-c4cccs4)c3c2N)cc1OC	i	i	i	i	-8.7*	83.0*	71.3*
CCn1nc(NS(=O)(=O)c2ccc(NC(C)=O)cc2)c2cc3cccc(C)c3nc21	i	i	i	i	i	.	.
N#Cc1c(N2CCN(C(=O)c3ccccc3)CC2)nc(-c2ccccc2)c2c1CCCC2	i	i	i	i	-7.87*	90.5*	53.8*
Cc1cc(C(=O)COC(=O)c2ccc(Cl)c(S(N)(=O)=O)c2)c(C)n1C1CC1	i	i	i	i	i	.	.
O=C(O)C(CCCCNS(=O)(=O)c1ccc(F)cc1)NS(=O)(=O)c1ccc(F)cc1 (stereo unspecified)	i	i	i	i	i	.	.
Cn1c(NC(=O)C2c3ccccc3Oc3ccccc32)cc(=O)n(C)c1=O	.	i	i	i	.	.	.
CC(=O)c1cccc(CN2CCCC(C(=O)c3ccc4c(c3)OCO4)C2)c1 (stereo unspecified)	i	i	i	i	-8.3*	74.0*	26.3*
CCC1(c2ccc(F)cc2)NC(=O)N(CC(=O)NC2CC2)C1=O (stereo unspecified)	i	i	i	i	i	.	.
CSc1ccc(CN2CCC(Oc3ccc(C(=O)N4CCCC4)cc3)CC2)cc1	i	i	i	i	-8.51*	87.0*	38.8*
O=C(O)c1cccc(Nc2nc(-c3cc4ccccc4oc3=O)cs2)c1	i	i	i	i	i	.	.
CC1(C)N=C(N)N=C(N)N1c1ccccc1	i	i	i	i	i	.	.
Cc1ccc(N(CC(=O)NC2CCCC2)C(=O)CCC(=O)Nc2nc(C)cs2)cc1	i	i	i	i	i	.	.
CN(c1ccccc1)S(=O)(=O)c1cccc(C(=O)NCCc2c[nH]c3ccccc23)c1	i	i	i	i	-9.16*	74.0*	47.8*
CN(C)C(C)(C)C#CC(O)(c1ccccc1)c1ccccc1	i	i	i	i	-8.72*	92.0*	88.3*
CCN(CC)C(=O)CSc1nnc(-c2ccccn2)n1Cc1ccccc1	i	i	i	i	i	.	.
Cn1c(=O)n(CCOc2ccccc2Cl)c2ccccc21	i	i	i	i	-7.82*	88.0*	39.8*
CCOC(=O)N1CCC(N2CCCC(C(=O)c3cc(C)c(OC)c(C)c3)C2)CC1 (stereo unspecified)	i	i	i	i	-8.1*	79.0*	35.3*
COc1cccc(CNC(=O)CCC2CCCN(C3CCOCC3)C2)c1 (stereo unspecified)	i	i	i	i	i	.	.
Cc1ccccc1/C=C/c1nc2ccccc2c(=O)n1CCc1ccccc1	i	i	i	i	i	.	.
COc1ccc(S(=O)(=O)n2cnc3cc(C)c(C)cc32)cc1C	i	i	i	i	-10*	88.5*	45.8*
CCN(CC)CCSc1nc(O)c(-c2ccccc2)c(=O)n1-c1ccccc1	i	i	i	i	i	.	.
CCOCCN1CCN(C2c3ccccc3CSc3ccccc32)CC1 (stereo unspecified)	i	i	i	i	-13*	92.0*	90.3*
Cc1[nH]c2ccccc2c1C(=O)CSc1ccc(Cl)cc1	i	i	i	i	i	.	.
Cc1nc2c(o1)CCc1ccccc1C2N1CCN(C)CC1 (stereo unspecified)	i	i	i	i	-11.2*	95.0*	90.8*
CCOC(=O)N1CCN(c2ccnc3cc(Cl)ccc23)CC1	i	i	i	i	-13*	92.0*	94.8*
SMILES	RGS4 inh	MrgX1 ag	MrgX1 allo act	MrgX1 antag	RGS4 act	RGS4 act valid	RGS4 act ctr
NS(=O)(=O)c1ccc(CCNC(=O)CCC2COc3ccccc3O2)cc1 (stereo unspecified)	i	i	i	i	i	.	.
COc1ccc(C)cc1S(=O)(=O)N1CCN(C(=O)c2ncoc2-c2ccc(C)cc2)CC1	i	i	i	i	-8.18*	82.0*	31.8*
CSc1ccccc1NC(=O)CN1CC(C)OC(C)C1 (stereo unspecified)	i	i	i	i	i	.	.
CN1CCN(C2=Cc3ccccc3Sc3cc(F)ccc32)CC1	i	i	8.19*	i	-12.1*	92.0*	94.3*
CCOC(=O)CSc1nc(C2CC2)cc(-c2ccc(F)cc2)c1C#N	i	i	i	i	-8.48*	65.5*	0.0
CSCCC(NS(=O)(=O)c1ccc2c(c1)c(=O)n(C)c(=O)n2C)C(=O)NC1CCN(Cc2ccccc2)CC1 (stereo unspecified)	i	i	i	i	i	.	.
Cc1ccc2nc(SCC(=O)Nc3cccc(F)c3)nc(=O)n2c1	i	i	i	i	i	.	.
O=C1CSC2(C(=O)N3CCCc4cccc2c43)N1c1cccc(C(F)(F)F)c1 (stereo unspecified)	i	i	i	i	-8.21*	90.5*	76.3*
COC(=O)c1ccc(NC(=O)CSc2nnc(CNc3ccc(F)cc3)n2C)cc1	i	i	i	i	i	.	.
CCN(CC)CCNC(=O)c1ccc(NC(=O)c2c(C)nn(-c3ccc(F)cc3)c2Cl)cc1	i	i	i	i	-9.81*	92.5*	87.8*
COc1cccc(CN2CCCC(C(=O)Nc3ccc(-c4cscn4)cc3)C2)c1 (stereo unspecified)	i	i	i	i	-9.93*	91.5*	62.3*
COc1cccc(C(=O)Nc2ccc(NC(C)=O)cc2)c1	i	i	i	i	i	.	.
CC(C)(C)NC(=O)CSc1nnc(CN2CCCCCC2=O)n1-c1ccccn1	i	i	i	i	i	.	.
COc1ccc(CN2CCCC(C(=O)c3ccc4c(c3)OCO4)C2)c(F)c1 (stereo unspecified)	i	i	i	i	-8.33*	91.0*	80.8*
COc1cccc(C(=O)C2CCCN(C/C=C/c3ccccc3OC)C2)c1 (stereo unspecified)	i	i	i	i	i	.	.
N=c1c2c(-c3ccccc3)c(-c3ccccc3)n(Cc3ccco3)c2ncn1Cc1ccccc1	i	i	i	i	-11*	93.0*	94.8*
CC(=O)Nc1c2c3c(cccc3n(C)c1=O)C(=O)c1ccccc1-2	i	i	i	i	-8.62*	53.0*	0.0
CN(C(=O)c1ccc(OC2CCN(CCc3ccccc3)CC2)cc1)C1CCCCC1	i	i	i	i	-8.92*	0.0	0.0
CC(C)CC(=O)O/N=C1\C(=O)N(c2ccccc2)c2ccccc21	i	i	i	i	i	.	.

Screens deposited in PubChem by Johns Hopkins Ion Channel Center.
